Experiment [1] is described as follows: inhibitors of TNFa-induced NFkB p65 translocation, primary screen, imaging, HUVEC, MLSMR starter and 10KST1 sets (AID 438;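 active = inhibition above 20% together with a positive visual image hit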;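 note: compound added about 3h40 before a 20 min TNFalpha stimulation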;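 for inhibition: signal is the nuclear over cytoplasmic p65 intensity ratio per well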). The settings on record: HUVEC TNFa-induced p65 nuclear translocation; cell count: measured here: nuclei count (cytotoxicity indicator), at 2.08 µM; inhibition: at 2 µM, stronger effect = higher value, 0% TNFa-plus-vehicle, 100% no-TNFa wells.
Experiment [2] in a line: inhibitors of E-selectin induction by TNFa, primary screen, imaging, HUVEC, immunofluorescence, MLSMR starter and 10KST1 sets (AID 487;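 active = visually confirmed hit in the image check and inhibition above 20%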;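 for inhibition: signal is fraction of cell area covered by stained E-selectin grains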;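 for nuclei count: 100% = median nuclei count of all wells on the same plate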). Conditions: HUVEC TNFalpha-induced E-selectin immunofluorescence imaging, at 2 µM; inhibition: stronger effect = higher value; nuclei count: measured here: cell number, toxicity.
Experiment [3] in a line: DUSP6 inhibitors restoring Erk phosphorylation by chemical complementation, primary imaging in DUSP6-transfected HeLa (AID 609).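 For inhibition: phospho-Erk level distribution per well compared with pooled transfected vehicle control wells.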 Conditions: HeLa MKP-3 transfected, phospho-Erk imaging KS statistic, at 10 µM, cells stimulated with TPA for 15 min.
The target of experiment [4] is Dual specificity protein phosphatase 6 (Homo sapiens) (UniProt Q16828). Described as above. Conditions: HeLa MKP-3 transfected, phospho-Erk imaging KS statistic; at 10 µM; stronger effect = higher value; cells stimulated with TPA for 15 min.
Chain of Dual specificity protein phosphatase 6 (Homo sapiens) (Q16828 whole entry, looked up): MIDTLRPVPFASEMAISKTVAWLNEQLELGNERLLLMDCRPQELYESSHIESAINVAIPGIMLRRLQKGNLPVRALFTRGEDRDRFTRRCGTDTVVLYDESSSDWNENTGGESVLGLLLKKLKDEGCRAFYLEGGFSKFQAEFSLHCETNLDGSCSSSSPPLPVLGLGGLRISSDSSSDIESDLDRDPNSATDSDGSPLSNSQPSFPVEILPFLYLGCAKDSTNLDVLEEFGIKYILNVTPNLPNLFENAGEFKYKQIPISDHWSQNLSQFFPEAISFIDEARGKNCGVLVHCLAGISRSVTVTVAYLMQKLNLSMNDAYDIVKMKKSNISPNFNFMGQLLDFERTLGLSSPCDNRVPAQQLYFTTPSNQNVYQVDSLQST
For experiment [5], the target named is Voltage-gated potassium channel subunit beta-2 (Rattus norvegicus) (UniProt P62483). The experiment is described as follows: KvBeta enzyme negative modulators, primary screen, biochemical, NADPH fluorescence (AID 622;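 active = fluorescence slope higher than the sample average by over 3 SD, cut at about -0.22 in these data, passing the limit was not always enough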;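 note: slope of raw intensity against log time taken from 70 to 1610 s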). The settings on record: recombinant KvBeta, 4-cyanobenzaldehyde reduction, at 10 µM, stronger effect = higher value.
Chain of Voltage-gated potassium channel subunit beta-2 (Rattus norvegicus) (P62483 whole entry, looked up): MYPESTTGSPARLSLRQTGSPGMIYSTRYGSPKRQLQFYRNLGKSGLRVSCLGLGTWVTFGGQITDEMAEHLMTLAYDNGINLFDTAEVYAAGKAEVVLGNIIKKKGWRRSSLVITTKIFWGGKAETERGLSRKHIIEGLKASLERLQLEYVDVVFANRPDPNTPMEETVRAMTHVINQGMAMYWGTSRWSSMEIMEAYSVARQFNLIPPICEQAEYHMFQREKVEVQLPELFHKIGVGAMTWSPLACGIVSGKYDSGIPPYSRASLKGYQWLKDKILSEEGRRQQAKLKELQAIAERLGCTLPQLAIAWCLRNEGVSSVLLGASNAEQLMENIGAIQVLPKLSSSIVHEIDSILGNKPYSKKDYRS
For experiment [6] the target is unchanged. The experiment is described as follows: KvBeta positive modulators, primary screen, biochemical, NADPH fluorescence (AID 623;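 active = NADPH fluorescence slope more negative than the mean of all samples by about 3 SD, 99.7% confidence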;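 note: fluorescence intensity change per second fitted from 20 to 320 s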). Conditions: Recombinant KvBeta, NADPH fluorescence decrease slope, 10 min; at 10 µM; stronger effect = lower value.
The target in experiment [7] is Muscarinic acetylcholine receptor M4 (Homo sapiens) (UniProt P08173). Put plainly: compounds altering M4/GIRK thallium flux, either direction, primary screen, M4 allosteric agonist project, cell-based, HEK293 M4/GIRK, BTC-AM (AID 625;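 active = fluorescence slope after compound addition differing from the mean of all tested samples at 99.7% confidence, mostly higher but some lower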;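 note: thallium influx through GIRK channels coupled to M4 in HEK293 cells with BTC-AM dye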). The settings on record: at 10 µM, actives lie on both sides. Summed up:
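Material: HEK293 cells with M4 receptor and GIRK channels; Times: cells overnight at 37 °C, BTC-AM loading 1 h, reads 2 min total; Technique: kinetic BTC-AM fluorescence sampled at 1 Hz, 10 s pre-addition baseline; Read-out basis: slope over 15–24 s of trace normalized to starting intensity; Controls: carbachol positive, DMSO negative.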

Experiment [8] is described as follows: inhibitors of larval lipid processing in zebrafish, primary screen, whole organism, PED6 fluorescence, gall bladder and intestine (AID 686;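 active = a full or partial loss of lipid-probe fluorescence in the fish gall bladder, intestine or both, judged by eye; inactive = no fluorescence loss, or compound toxic to the fish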;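 note: larvae 5 to 7 days old with five fish per well; signal comes from phospholipase A2 cleavage of quenched PED6 carried via bile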). The settings on record: Zebrafish larvae PED6 lipid processing, fluorescence scoring; screened at 20 µM (by protocol). Summed up:
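Incubation: overnight exposure of larvae to compound plus PED6 / Test system: live zebrafish larvae aged 5-7 days, whole organism / Amount: 5 larvae per well / Read-out basis: visual per-well fluorescence inhibition score / Signal: visual fluorescence microscopy scoring of gall bladder, gut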

Experiment [9] can be described thus: inhibitors of Chlamydomonas gravitaxis, primary screen, whole organism, Chlamydomonas reinhardtii, WT vs cilia-less mutant, absorbance, 96-well (AID 463189;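 active = inhibition at or above 50% relative to wild type and mutant plate controls; inactive = inhibition below 50%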;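 note: 0% = wild type cc124 cells in DMSO and 100% = ciliumless bld1 mutant cells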). The settings on record: OD600 absorbance, 2 days, at 10 µM, stronger effect = higher value.
Where [10] appears, read: measured here: cell density z-score.
Where [11] appears, read: measured here: nuclear c-Myc green intensity z-score.
Setting [12] is: measured here: nuclear pErk red intensity z-score, stronger effect = higher value.

The source made the active and inactive calls.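 Rule for the calls, unless noted: active = compounds giving at least 50% inhibition in the cell-based MKP-3 phosphatase rescue imaging test; inactive = the rest.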

Chain of Muscarinic acetylcholine receptor M4 (Homo sapiens) (P08173 whole entry, looked up): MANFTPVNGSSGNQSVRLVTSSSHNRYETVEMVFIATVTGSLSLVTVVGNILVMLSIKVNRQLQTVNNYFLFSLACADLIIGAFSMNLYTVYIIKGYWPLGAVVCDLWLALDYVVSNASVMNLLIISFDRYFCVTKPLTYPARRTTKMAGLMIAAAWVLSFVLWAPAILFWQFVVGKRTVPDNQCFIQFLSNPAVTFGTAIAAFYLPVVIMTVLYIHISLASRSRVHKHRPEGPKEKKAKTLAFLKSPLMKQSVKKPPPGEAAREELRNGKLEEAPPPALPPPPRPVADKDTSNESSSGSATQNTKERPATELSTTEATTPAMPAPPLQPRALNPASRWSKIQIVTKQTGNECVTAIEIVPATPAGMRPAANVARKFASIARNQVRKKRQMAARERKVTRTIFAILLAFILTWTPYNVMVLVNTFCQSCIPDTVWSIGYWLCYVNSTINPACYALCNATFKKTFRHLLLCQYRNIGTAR

In general, inhibition refers to the relative decrease from the control value, in per cent. With `CC(C)CN1C(=O)c2ccc(C(=O)Nc3ccccn3)cc2C1=O`, in experiment [1], the cell count was 669. Besides, the inhibition in [1] is -5.4% (inactive); in experiment [2], 50% (inactive); in [4], -11.4% (inactive); in [9], -7.05% (inactive). This molecule also had a nuclei count in experiment [2] of 136%. Also, the z-score in experiment [3] (setting [10]) is -1.42; in experiment [3] (setting [11]), 1.32; in experiment [3] (setting [12]), -0.345. Further, the figures for the fluorescence slope in experiment [5] and in experiment [7] were -0.495 (inactive) and 0.00831 (inactive), respectively. Besides, in experiment [6], the NADPH fluorescence slope is -4.7e-05 (inactive). In addition, the molecule was called inactive in experiment [8].

For `Cc1nc2c(c(N3CCOCC3)n1)OCC(=O)N2`, in experiment [1], the cell count stood at 562. Besides, the inhibition in [1] was -5.6% (inactive); in experiment [2], -63.7% (inactive); in [4], -4.59% (inactive); in [9], 31.8% (inactive). In experiment [2], this molecule returned a nuclei count of 132%. In addition, the z-score was -1.14 in experiment [3] (setting [10]), 0.329 in experiment [3] (setting [11]) and 1.34 in [3] (setting [12]). The fluorescence slope was -0.454 (inactive) in [5] and 0.00529 (inactive) in experiment [7]. Also, the NADPH fluorescence slope in [6] is -9.1e-05 (inactive). For the same molecule, the molecule was classed as inactive in experiment [8].

`Cc1cc(C)n(CC2CC(=O)N(c3cc(Cl)cc(Cl)c3)C2=O)n1` (stereo unspecified): in experiment [1], the cell count stood at 656. Also, the inhibition in experiment [1] is 50.4% (active); in [2] it was -80.7% (inactive); in experiment [4] it was -9.53% (inactive); in [9], 10.7% (inactive). In experiment [2], the nuclei count turned out to be 103%. Moreover, the z-score is -0.905 in [3] (setting [10]), 0.888 in [3] (setting [11]) and -1.76 in [3] (setting [12]). Further, the fluorescence slope was -0.548 (inactive) in experiment [5] and 0.00628 (inactive) in [7]. The NADPH fluorescence slope in experiment [6] was -7.9e-05 (inactive). In experiment [8], the molecule was called inactive.

For the molecule `COc1ccc(/C(O)=C2\C(=O)C(=O)N(CCN(C)C)C2c2cccc(OC)c2OC)cc1Cl` (stereo unspecified), the cell count in experiment [1] was found to be 629. Further, the inhibition in experiment [1] is -9.8% (inactive); in [2] it was -43.6% (inactive); in [4], 11.4% (inactive); in [9], 10.3% (inactive). In experiment [2], the nuclei count stood at 170%. The figures for the z-score in [3] (setting [10]), in [3] (setting [11]) and in [3] (setting [12]) were -0.541, -0.411 and -0.226, respectively. Further, the figures for the fluorescence slope in experiment [5] and in experiment [7] were -0.443 (inactive) and 0.00451 (inactive), respectively. Moreover, the NADPH fluorescence slope in experiment [6] was -3.1e-05 (inactive). For the same molecule, the molecule was classed as inactive in experiment [8].

As for `C#CC1CN(Cc2ccccc2)CC(C#C)N1C` (stereo unspecified), the cell count in [1] is 690. Further, the inhibition in [1] is -3% (inactive); in [2], 9% (inactive); in [4], -7.67% (inactive); in [9], -0.669% (inactive). In addition, the nuclei count in [2] is 156%. For the same molecule, the values for the z-score in experiment [3] (setting [10]), in experiment [3] (setting [11]) and in [3] (setting [12]) were -0.126, -0.517 and 1.32, respectively. Further, the fluorescence slope in experiment [5] was -0.44 (inactive); in experiment [7], 0.00453 (inactive). In addition, in experiment [6], the NADPH fluorescence slope was -3.5e-05 (inactive). In addition, the molecule was called inactive in experiment [8].

As to `CCN1CCc2c(C#N)c(NCc3ccccc3)nc(N(CC)CC)c2C1`, the cell count in [1] is 554. The inhibition in [1] was -13.9% (inactive); in experiment [2] it was -108% (inactive); in [4], 3.49% (inactive); in [9], 119% (active). In experiment [2], this molecule gave a nuclei count of 141%. The z-score in [3] (setting [10]) was 0.401; in experiment [3] (setting [11]), -1.69; in experiment [3] (setting [12]), 0.375. In addition, the fluorescence slope in [5] is -0.439 (inactive); in [7], 0.00477 (inactive). Besides, in experiment [6], the NADPH fluorescence slope was -0.000126 (inactive). The molecule was called inactive in [8].

Turning to `CC(=O)N(Cc1ccccc1)c1ccc(C(=O)O)cc1`, the cell count in experiment [1] turned out to be 486. Further, the inhibition in experiment [1] is -9.7% (inactive); in experiment [2] it was -65.3% (inactive); in [4], 3.42% (inactive); in experiment [9], 18% (inactive). In [2], this molecule registered a nuclei count of 95.1%. The z-score in [3] (setting [10]) was -0.584; in experiment [3] (setting [11]), 0.905; in experiment [3] (setting [12]), 1.49. Moreover, the values for the fluorescence slope in experiment [5] and in [7] were -0.454 (inactive) and 0.00471 (inactive), respectively. Also, in experiment [6], the NADPH fluorescence slope was 3.6e-05 (inactive). Also, the molecule was called inactive in experiment [8].
